The subject of assay [1] is A549. As to the kind of experiment: Antiproliferative activity against human A549 cells assessed as reduction in cell viability measured after 72 hrs by MTT assay. It counts as functional, cell-based. The procedure, abridged:
(§1)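 Cells seeded 5×10^3/well, cultured overnight, then exposed to 10, 1, 0.1, 0.01, 0.001 and 0.0001 µM (from 10 mM DMSO stocks diluted in medium; vehicle 1% DMSO PBS) for 72 h at 37 °C. Medium replaced with 0.5 mg/mL MTT for 4 h, formazan dissolved in DMSO, A570 read. IC50 as mean ± SD of three independent experiments.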
A general note: Tetrazolium dyes change colour on reduction, which living cells bring about.

Another assay has as its system HCT-116. The assay is described as follows: Antiproliferative activity against human HCT116 cells assessed as reduction in cell viability measured after 72 hrs by MTT assay. It counts as functional, cell-based. The essentials: as §1
Assay [2] relates to A549. The assay is described as follows: Inhibition of elongation factor 1-alpha1 expression in human A549 cells at 100 nM after 24 hrs by Western blot analysis. It counts as functional.
The next assay has as its system MCF7. As to the kind of experiment: Antiproliferative activity against human MCF7 cells assessed as reduction in cell viability measured after 72 hrs by MTT assay. It counts as functional, cell-based. The settings on record: MCF7, 72 h. The procedure, abridged:
(§2)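 Cells seeded at 5×10^3 per well and cultured overnight, then exposed for 72 h at 37 °C to six concentrations from 10 µM down to 0.0001 µM (from 10 mM DMSO stock diluted in medium; vehicle 1% DMSO in PBS). MTT at 0.5 mg/mL was added for 4 h, formazan dissolved in DMSO, and A570 read. IC50 given as mean ± SD of three independent experiments.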

The next assay relates to A-375. As to the kind of experiment: Antiproliferative activity against human A375 cells assessed as reduction in cell viability measured after 72 hrs by MTT assay. Conditions: A-375, 72 h. It counts as functional, cell-based. The procedure, abridged: as §2
Another assay concerns SH-SY5Y. The assay is described as follows: Antiproliferative activity against human SH-SY5Y cells assessed as reduction in cell viability measured after 72 hrs by MTT assay. It counts as functional, cell-based. The essentials:
as §2

A further assay has as its system MDA-MB-231. As to the kind of experiment: Antiproliferative activity against human MDA-MB-231 cells assessed as reduction in cell viability measured after 72 hrs by MTT assay. In kind it is functional, cell-based. The settings on record: MDA-MB-231, 72 h. The procedure, abridged: as §2
Assay [3] has as its system A549. The assay is described as follows: Inhibition of colony formation in human A549 cells at 10 nM incubated for 3 days followed by further incubation in drug-free medium and measured after 15 days by crystal violet staining-based inverted microscopic analysis. In kind it is functional, cell-based. The procedure, abridged:
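A549 cells were plated at 500 per well in 2 mL medium for 24 h, then treated for 3 days, with drug-free medium replaced every 3 days afterwards. At day 15 after plating, colonies were fixed in 95% ethanol for 15 min, stained with 0.1% crystal violet, and counted; a colony was defined as more than 100 cells. Mean ± SD of three independent experiments.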

Assay [4] relates to A549. The assay is described as follows: Cell cycle arrest in human A549 cells assessed as accumulation at G1 phase at 30 nM after 24 hrs by propidium iodide/RNase A staining-based flow cytometric analysis (reference value: 57.41%). In kind it is functional.
The subject of assay [5] is A549. As to the kind of experiment: Cell cycle arrest in human A549 cells assessed as accumulation at S phase at 30 nM after 24 hrs by propidium iodide/RNase A staining-based flow cytometric analysis (reference value: 12.57%). In kind it is functional. For orientation: Flow cytometry measures light scatter and fluorescence of single cells or particles in a stream.
The subject of assay [6] is A549. As to the kind of experiment: Cell cycle arrest in human A549 cells assessed as accumulation at G2 phase at 30 nM after 24 hrs by propidium iodide/RNase A staining-based flow cytometric analysis (reference value: 30.02%). In kind it is functional.
In assay [7] the test system is A549. As to the kind of experiment: Induction of apoptosis in human A549 cells assessed as viable cells at 30 nM after 12 hrs by Annexin-V FITC/propidium iodide staining based flow cytometric analysis (reference value: 97.18%). It counts as functional. Conditions: A549, 12 h, read-out: Activity.
Assay [8] deals with A549. The assay is described as follows: Induction of apoptosis in human A549 cells assessed as early apoptotic cells at 30 nM after 12 hrs by Annexin-V FITC/propidium iodide staining based flow cytometric analysis (reference value: 0.32%). It counts as functional.
In assay [9] the test system is A549. The assay is described as follows: Induction of apoptosis in human A549 cells assessed as late apoptotic cells at 30 nM after 12 hrs by Annexin-V FITC/propidium iodide staining based flow cytometric analysis (reference value: 1.22%). It counts as functional.
Assay [10] deals with A549. As to the kind of experiment: Induction of apoptosis in human A549 cells assessed as necrotic cells at 30 nM after 12 hrs by Annexin-V FITC/propidium iodide staining based flow cytometric analysis (reference value: 1.28%). It counts as functional.
A further assay has as its system PC-3. The assay is described as follows: Antiproliferative activity against human PC3 cells incubated for 72 hrs by 14C-thymidine incorporation assay. It counts as functional, cell-based. Conditions: PC-3, 72 h.
Another assay concerns HL-60. The assay is described as follows: Antiproliferative activity against human HL60 cells incubated for 96 hrs by cell-titer-Glo luminescent assay. In kind it is functional, cell-based. The settings on record: HL-60, 96 h.
[11] abbreviates: Homo sapiens, A549, 72 h, read-out: IC50.
Setting [12] is: Homo sapiens, HCT-116, 72 h, read-out: IC50.

Activity calls are given as the source filed them. Bounds are passed on as bounds.

One may read the IC50 as the concentration needed to halve the response being measured. `CC[C@H](C)[C@H]1C(=O)N[C@H](Cc2ccc(O)c(OC)c2)C(=O)N[C@@H](C(C)(C)O)C(=O)O[C@H](c2ccccc2)[C@H](C)/C=C/C=C(\C)[C@H](OC)C[C@@H]2O[C@@]2(C)C(=O)N1C`: the half-maximal inhibitory concentration (IC50) in the assay on A549 [1] (setting [11]) came out at 3.7 nM; in the assay with HCT-116 (setting [12]), 25.2 nM.

Regarding `CC[C@H](C)[C@H]1C(=O)N[C@H](Cc2cc(Cl)c(O)c(Cl)c2)C(=O)N[C@@H](C(C)C)C(=O)O[C@H](c2ccccc2)[C@H](C)/C=C/C=C(\C)[C@H](OC)C[C@@H]2O[C@@]2(C)C(=O)N1C`, the half-inhibitory concentration (IC50) is 3.2 nM in the assay with A549 [1] (setting [11]) and 10.5 nM in the assay with HCT-116 (setting [12]).

With `CC[C@H](C)[C@@H]1NC(=O)[C@]2(C)O[C@H]2C[C@@H](OC)/C(C)=C/C=C/[C@@H](C)[C@@H](c2ccccc2)OC(=O)[C@H](C(C)(C)O)NC(=O)[C@@H](Cc2cc(Cl)c(O)c(Cl)c2)NC1=O`, the IC50 in the assay with A549 [1] (setting [11]) is 557 nM; with HCT-116 (setting [12]), greater than 1000 nM.

Take `CO[C@@H]1C/C=C(\C)C(=O)N(C)[C@@H](C(C)C)C(=O)N[C@H](Cc2ccccc2)C(=O)N[C@@H](C(C)C)C(=O)O[C@H](c2ccccc2)[C@H](C)/C=C/C=C/1C`: the IC50 in the assay on A549 [1] (setting [11]) and with HCT-116 (setting [12]) was greater than 100 nM throughout.

Regarding `CO[C@@H]1C/C=C(\C)C(=O)N(C)[C@@H](C(C)C)C(=O)N[C@H](Cc2ccccc2)C(=O)N[C@@H](C(C)C)C(=O)O[C@H](c2ccccc2)C/C=C/C=C/1C`, the IC50 with A549 [1] (setting [11]) and in the assay on HCT-116 (setting [12]) was greater than 100 nM in each case.

For `CO[C@@H]1C/C=C(\C)C(=O)N(C)[C@@H](C(C)C)C(=O)N[C@H](Cc2ccc(O)cc2)C(=O)N[C@@H](C(C)C)C(=O)O[C@H](c2ccccc2)[C@H](C)/C=C/C=C/1C`, the half-inhibitory concentration (IC50) is 35.9 nM in the assay on A549 [1] (setting [11]) and 59.7 nM with HCT-116 (setting [12]).

For `CC[C@H](C)[C@H]1C(=O)N[C@H](Cc2ccccc2)C(=O)N[C@@H](C(C)(C)O)C(=O)O[C@H](c2ccccc2)[C@H](C)/C=C/C=C(\C)[C@H](OC)C[C@@H]2O[C@@]2(C)C(=O)N1C`, the IC50 in the assay on A549 [1] (setting [11]) was 14.3 nM; in the assay with HCT-116 (setting [12]), 20.9 nM.

With `CC[C@H](C)[C@H]1C(=O)N[C@H](Cc2cc(Cl)c(O)c(Cl)c2)C(=O)N[C@@H](C(C)(C)O)C(=O)O[C@H](c2ccccc2)[C@H](C)/C=C/C=C(\C)[C@H](OC)C/C=C(\C)C(=O)N1C`, the IC50 came out at 10.1 nM in the assay on A549 [1] (setting [11]) and 16.7 nM with HCT-116 (setting [12]).

As usually defined, the inhibition is the relative decrease from the control value, in per cent. On to `CO[C@@H]1C[C@@H]2O[C@@]2(C)C(=O)N[C@@H](C(C)C)C(=O)N[C@H](Cc2cc(Cl)c(O)c(Cl)c2)C(=O)N[C@@H](C(C)(C)O)C(=O)O[C@H](c2ccccc2)[C@H](C)/C=C/C=C/1C`, for which the IC50 result in the assay on A549 [1] (a549) and with HCT-116 (hct-116) was “Not Active” each time. Moreover, the inhibition result in the assay on A549 [2] is “inactive”.

On to `CC/C1=C\C=C\[C@@H](C)[C@@H](c2ccccc2)OC(=O)[C@H](C(C)C)NC(=O)[C@@H](Cc2cc(Cl)c(O)c(Cl)c2)NC(=O)[C@H](C(C)C)N(C)C(=O)/C(C)=C/C[C@H]1OC`, for which the IC50 in the assay with A549 [1] (setting [11]) was found to be 13.1 nM; with HCT-116 (setting [12]) it was 60.3 nM.

In the case of `COc1cccc2c1C(=O)c1c(O)c3c(c(O)c1C2=O)C[C@@](O)(C(=O)CO)C[C@@H]3O[C@H]1C[C@H](N)[C@H](O)[C@H](C)O1` [DOXORUBICIN], the IC50 with A549 [1] (setting [11]) was 459 nM; with HCT-116 (setting [12]), 366 nM.

For `CC[C@H](C)[C@H]1C(=O)N[C@H](Cc2cc(Cl)c(O)c(Cl)c2)C(=O)N[C@@H](C(C)(C)O)C(=O)O[C@H](c2ccccc2)C/C=C/C=C(\C)[C@H](OC)C[C@@H]2O[C@@]2(C)C(=O)N1C`, the IC50 amounted to 90.3 nM in the assay on A549 [1] (setting [11]) and 78.2 nM in the assay on HCT-116 (setting [12]).

Regarding `CC[C@H](C)[C@H]1C(=O)N[C@H](Cc2cc(Cl)c(O)c(Cl)c2)C(=O)N[C@@H](C(C)(C)O)C(=O)O[C@H](c2ccccc2)[C@H](C)/C=C/C=C(\C)[C@H](OC)C[C@@H]2O[C@@]2(C)C(=O)N1C`, the half-inhibitory concentration (IC50) turned out to be 13.1 nM in the assay with A549 [1] (setting [11]); 17 nM with HCT-116 (setting [12]); 8.7 nM in the assay on MCF7; 2.4 nM in the assay with A-375; 2.1 nM in the assay on SH-SY5Y; 7.5 nM in the assay with MDA-MB-231. Also, the half-maximal inhibitory concentration (IC50) in the assay on PC-3 turned out to be 1 nM; in the assay with HL-60, 12 nM. The inhibition result with A549 [3] was “Active”. Moreover, the Activity is 43.21% in the assay on A549 [4]; 7.38% in the assay with A549 [5]; 49.41% with A549 [6]; 4.11% with A549 [8]; 22.88% in the assay on A549 [9]; 11.44% in the assay with A549 [10]. Besides, the viability at 0.03 µM with A549 [7] was determined as 61.6%.

Take `CO[C@@H]1C/C=C(\C)C(=O)N(C)[C@@H](C(C)C)C(=O)N[C@H](Cc2cc(Cl)c(O)c(Cl)c2)C(=O)N[C@@H](CC(C)C)C(=O)O[C@H](c2ccccc2)[C@H](C)/C=C/C=C/1C`: the IC50 in the assay with A549 [1] (setting [11]) and with HCT-116 (setting [12]) was greater than 100 nM each time.

With `CO[C@@H]1C/C=C(\C)C(=O)N(C)[C@@H](C(C)C)C(=O)N[C@H](Cc2cc(Cl)c(O)c(Cl)c2)C(=O)N[C@@H](C(C)C)C(=O)O[C@H](c2ccccc2)[C@H](C)/C=C/C=C/1C`, the half-inhibitory concentration (IC50) in the assay on A549 [1] (setting [11]) was determined as 21.6 nM; in the assay on HCT-116 (setting [12]), 42.1 nM.

`CC[C@H](C)[C@H]1C(=O)N[C@H](Cc2cc(Cl)c(O)c(Cl)c2)C(=O)N[C@@H](C(C)(C)O)C(=O)O[C@H](c2ccccc2)[C@H](C)/C=C/C=C(\C)[C@H](OC)C/C=C/C(=O)N1C`: the results for the IC50 in the assay with A549 [1] (setting [11]) and in the assay on HCT-116 (setting [12]) were 40.5 nM and 124 nM, respectively.

For `CO[C@@H]1C[C@@H]2O[C@@]2(C)C(=O)N(C)[C@@H](C(C)C)C(=O)N[C@H](Cc2cc(Cl)c(O)c(Cl)c2)C(=O)N[C@@H](C(C)(C)O)C(=O)O[C@H](c2ccccc2)[C@H](C)/C=C/C=C/1C`, the figures for the 50% inhibitory concentration (IC50) with A549 [1] (setting [11]) and in the assay with HCT-116 (setting [12]) were 3.5 nM and 6.7 nM, respectively. The compound further registered an inhibition at 0.1 µM with A549 [2] (A549, 24 h) of 100%.

These data come from ChEMBL document CHEMBL4346669, “Novel nannocystin A analogues as anticancer therapeutics: Synthesis, biological evaluations and structure-activity relationship studies” (Eur J Med Chem, 2019).
